Measurements of several laboratories.
Target: Discoidin domain-containing receptor 2 (DDR2, Homo sapiens, UniProt Q16832)
One construct used (Q16832 22-855): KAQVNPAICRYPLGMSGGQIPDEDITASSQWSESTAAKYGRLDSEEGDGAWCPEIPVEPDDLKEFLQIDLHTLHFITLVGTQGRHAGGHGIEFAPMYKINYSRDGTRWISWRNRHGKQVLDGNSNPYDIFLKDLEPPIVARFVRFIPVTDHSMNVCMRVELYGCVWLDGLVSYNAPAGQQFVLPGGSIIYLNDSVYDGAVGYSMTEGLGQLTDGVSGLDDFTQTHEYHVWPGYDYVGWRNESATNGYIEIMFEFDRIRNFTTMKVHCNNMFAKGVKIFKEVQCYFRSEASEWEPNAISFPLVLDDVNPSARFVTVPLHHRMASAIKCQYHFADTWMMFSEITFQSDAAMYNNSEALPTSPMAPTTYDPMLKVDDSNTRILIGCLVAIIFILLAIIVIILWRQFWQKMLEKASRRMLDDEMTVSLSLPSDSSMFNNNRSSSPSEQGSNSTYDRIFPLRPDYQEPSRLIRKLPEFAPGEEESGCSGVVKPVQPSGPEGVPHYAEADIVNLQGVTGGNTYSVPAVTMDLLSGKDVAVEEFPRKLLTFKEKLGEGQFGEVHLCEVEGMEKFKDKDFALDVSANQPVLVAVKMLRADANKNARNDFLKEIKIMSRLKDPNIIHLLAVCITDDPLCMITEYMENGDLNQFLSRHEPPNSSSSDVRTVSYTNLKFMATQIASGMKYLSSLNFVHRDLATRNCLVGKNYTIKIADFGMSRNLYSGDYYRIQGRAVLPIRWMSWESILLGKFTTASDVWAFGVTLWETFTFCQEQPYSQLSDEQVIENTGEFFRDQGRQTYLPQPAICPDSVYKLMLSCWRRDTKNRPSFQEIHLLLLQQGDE

CCCOc1ccc(OC)c(F)c1C(=O)c1ccc(C(=O)N[C@@H]2CNC[C@H]2NC(=O)c2ccc3[nH]ncc3c2)cc1  remaining activity (enzyme activity; inhibitor; 10 µM): 103%
CCN(CC)c1ccc(C2=NNC(=O)CC2C)cc1[N+](=O)[O-] (stereo not drawn)  remaining activity (enzyme activity; inhibitor; 10 µM): 100%
CNC(=O)Nc1ccc2c(c1)CC[C@@]21OC(=O)N(CC(=O)N(Cc2ccc(F)cc2)[C@@H](C)C(F)(F)F)C1=O  remaining binding (cell-free assay; competition with immobilised ligand; 1 µM): 75%
COc1cc(/C=C/C(=O)CC(=O)/C=C/c2ccc(O)c(OC)c2)ccc1O  activity vs control (enzyme activity; inhibitor; 1 µM): 109%
Cc1cnc(NC2CCOCC2)nc1-n1cnc(C(=O)NC(CN)c2cc(F)cc(Cl)c2)c1 (stereo not drawn)  remaining activity (enzyme activity; inhibitor; radiometric; 1 µM): 102%
CCCS(=O)(=O)Nc1ccc(F)c(C(=O)c2c[nH]c3ncc(-c4ccc(Cl)cc4)cc23)c1F  inhibition (enzyme activity; inhibitor; 1 µM): < 10%
CCN(CC)CCNC(=O)c1c(C)[nH]c(/C=C2\C(=O)Nc3ccc(F)cc32)c1C  remaining activity (enzyme activity; inhibitor; 0.1 µM): 101%
O=C(Nc1cnn(-c2csc(C(=O)NC3COC3)c2)c1)Nc1ccccc1Cl  remaining activity (enzyme activity; inhibitor; 5 µM): 99.8%
CC(C)(C)c1nc2c(s1)c1nc(N)ncc1c1ccc(NS(=O)(=O)c3c(F)cccc3F)c(F)c12  remaining activity (enzyme activity; inhibitor; radiometric; 1 µM): 69%
CC(C)(O)[C@H]1CC[C@H](Nc2ccc3ncc(-c4cccc(C(F)(F)F)c4)n3n2)CC1  remaining activity (enzyme activity; inhibitor; 1 µM): 49.5%
CN(C)c1ncnc(-c2ccc3nc(Nc4cc(CN5CCN(C(=O)CC(F)(F)F)CC5)ccn4)[nH]c3c2)c1Cl  remaining binding (cell-free assay; competition with immobilised ligand; 1 µM): 71%
COc1cc2c(N3CCN(C(=O)Nc4ccc(OC(C)C)cc4)CC3)ncnc2cc1OCCCN1CCCCC1  remaining signal (cell-free assay; 0.5 µM): 102%
CC/C(=N\NC(=O)NCc1cccc(O)c1)c1ccc(O)c(C)c1O  inhibition (enzyme activity; inhibitor; 0.1 µM): 0.1%
CO[C@H]1CC[C@H](CNc2ccc(S(=O)(=O)NC(=O)c3ccc(N4CCN(CC5=C(c6ccc(Cl)cc6)CC(C)(C)CC5)CC4)cc3Oc3cnc4[nH]ccc4c3)cc2[N+](=O)[O-])CC1  remaining binding (cell-free assay; competition with immobilised ligand; 1 µM): 100%
O=C1Nc2ccc(Cl)cc2C1=Cc1cc(Cl)c(O)c(Cl)c1  remaining signal (cell-free assay; 0.5 µM): 85.8%
C[C@@H]1CN(c2cc(-c3n[nH]c4ccc(OC5(C)CC5)cc34)ncn2)C[C@H](C)O1  remaining binding (cell-free assay; competition with immobilised ligand; 0.1 µM): 82%
CCN(CC)CCNC(=O)c1c(C)[nH]c(/C=C2\C(=O)Nc3ccc(F)cc32)c1C  inhibition (enzyme activity; inhibitor; 0.3 µM): -8%
Cc1ccc(C(=O)NCc2ccsc2)cc1C#Cc1cn(C(C)C)c2ncnc(N)c12  activity vs control (enzyme activity; inhibitor; 1 µM): 4%
CCC(=O)N[C@H]1CC[C@@H](C(=O)N(C)c2ccc(-c3nc4ccccc4o3)cc2)C1  remaining binding (cell-free assay; competition with immobilised ligand; 1 µM): 100%
COc1cc2nccc(Oc3ccc(NC(=O)c4c5n(n(-c6ccc(F)cc6)c4=O)CCCC5)cc3)c2cc1OC  inhibition (enzyme activity; inhibitor; 0.1 µM): 20%
O=C(NCc1ncc(C(F)(F)F)cc1Cl)c1ccc2c(c1)C1(CCS(=O)(=O)CC1)[C@H](C1CC1)N2S(=O)(=O)c1ccc(F)cc1  remaining binding (cell-free assay; competition with immobilised ligand; 1 µM): 78%
CNC(=O)c1cc(Oc2ccc(NC(=O)Nc3ccc(Cl)c(C(F)(F)F)c3)cc2)ccn1  inhibition (enzyme activity; inhibitor; 10 µM): 111%
O=C(NC[C@@H]1[C@H]2CN(C(=O)OCc3cc(C(F)(F)F)cc(C(F)(F)F)c3)C[C@@H]12)c1ccc2[nH]nnc2c1  remaining binding (cell-free assay; competition with immobilised ligand; 1 µM): 82%
Cc1[nH]c(/C=C2\C(=O)Nc3ccc(F)cc32)c(C)c1C(=O)N[C@H]1CCN(C(=O)N(C)C)C1  remaining activity (enzyme activity; inhibitor; 0.1 µM): 113%
